Assay results taken from the EternaBench riboswitch data.

System: MS2 coat protein
Test: apparent Kd, MS2 coat protein; higher = weaker binding; RNA-MaP array; FMN 200 µM where present
Procedure, shortened: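 Stalled E. coli RNA polymerase produced the designs on Illumina sequencing-chip clusters. SNAP-549-labelled MS2 coat protein was added from 0.7 or 1.5 nM, doubling to 3 µM, without and then with constant ligand, in 100 mM Tris-HCl pH 7.5, 80 mM KCl, 4 mM MgCl2, BSA, DTT, yeast tRNA and Tween-20. The apparent Kd is the median of filtered per-cluster fits of green signal normalised to red-channel RNA signal and control-cluster median Fmax.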

[1] = designed as: OFF switch for flavin mononucleotide, no ligand
[2] = ligand present: flavin mononucleotide, designed as: OFF switch for flavin mononucleotide
[3] = designed as: ON switch for flavin mononucleotide, no ligand
[4] = ligand present: flavin mononucleotide, designed as: ON switch for flavin mononucleotide

| Sequence | apparent Kd [1] | apparent Kd [2] | apparent Kd [3] | apparent Kd [4] |
| --- | --- | --- | --- | --- |
| GGAUAGGACAGAGGAUAUACGUGCUAGAGAUACUAGCAGAAUUUCCUCACAUGAGGAUCACCCAUGUAGAAGGCUGUCCUAUCG | 12.2 nM | 216 nM |  |  |
| GGAUAGUGUCGUUAUCCGUAGCGAACAUGAGGAUCACCCAUGUAGGAUAUGUUAUUAAACUAAUAACAGAAGGGCGUUGGUCUC | 121 nM | 147 nM |  |  |
| GGAUAUGUCGUCUACAUGAGGAUCACCCAUGUCGAUAGACAUGAGGAUAUCGAUAAGAAUUGUAUCGAGAAGGUAUGUAGGUCC |  |  | 23 nM | 30.2 nM |
| GGAUCGAGUGUGAGGAUAUACCUAUGGAUACAUAGGUAGAAGGCACAUGAGGAUCACCCAUGUGUUCCCGGUCC | 43.4 nM | 368 nM |  |  |
| GGAUCGAGUGUGAGGAUAUGCUGGUCCUUGGAUCAGCAGAAGGCACAUGAGGAUCACCCAUGUGAAAACGGUCC | 26.6 nM | 189 nM |  |  |
| GGAUCGAUAGUGAGGAUAUACCACUGGAUACAGUGGUAGAAGGCACAUGAGGAUCACCCAUGUCCUAACGAUCC | 20.6 nM | 99.4 nM |  |  |
| GGAUCGAUGUAGAAGGCUGUCUUAAAAUAGGACAGAGGAUAUACAUGAGGAUCACCCAUGUACUCCUUUAAAAUGAUCCAAAUA | 5.81 nM | 9.65 nM |  |  |
| GGAUGACAAAGUCAUCCAAAUCGAACAUGAGGAUCACCCAUGUAGGAUAUGCAACUCAAAGAGUUGCAGAAGGACAUGUGCUUU | 40.9 nM | 172 nM |  |  |
| GGAUGACAAAGUCAUCCAAAUCGAACAUGAGGAUCACCCAUGUAGGAUAUGCUACUCAAAGAGUAGCAGAAGGACAUGUGCUUU | 37.1 nM | 196 nM |  |  |
| GGAUGACAAAGUCAUCCAAAUCGAACAUGAGGAUCACCCAUGUAGGAUAUGCUACUGAAACAGUAGCAGAAGGACAUGUGCUUU | 35.3 nM | 187 nM |  |  |
| GGAUGACAAAGUCAUCCAUAACGAACAUGAGGAUCACCCAUGUAGGAUAUGCUAGUCAAAGACUAGCAGAAGGACAUGUGUCUU | 36.4 nM | 146 nM |  |  |
| GGAUGACAAAGUCAUCCCGCUUUGACAUGAGGAUCACCCAUGUAGGAUAUAUUAAUCAAAGAUUAAUAGAAGGACAUGUUUCUG | 72.4 nM | 174 nM |  |  |
| GGAUGACAUAGUCAUCCUUAACGAACAUGAGGAUCACCCAUGUAGGAUAUGCUACUCAAAGAGUAGCAGAAGGGUAUGUGUCUU | 53.6 nM | 56.3 nM |  |  |
| GGAUGACAUAGUCAUCUUUAACGAACAUGAGGAUCACCCAUGUAGGAUAUGCUACUCAACGAGUAGCAGAAGGACAUGUGUCUU | 25.9 nM | 127 nM |  |  |
| GGAUGAGCAAUAGGAUAUGCUGGGAUUGAAUGGGUAGAAGGAUUUCUAGUGGUAAAGACAUGAGGAUCACCCAUGUCGCGGCCC |  |  | 45.7 nM | 45.2 nM |
| GGAUUACAUGAGGAUCACCCAUGUAGAAGGCGCCUGGGAGACCAGCGCGAGGUAGAAGACCCGGGCGAGGAUAUACAGGAGGGC | 25.5 nM | 56.4 nM |  |  |
| GGAUUACAUGAGGAUCACCCAUGUGAGGAUAUCGAUGUCCUGGGUGGAGUGCGGGACUCGAGAAGGCACUUGGA | 60.5 nM | 229 nM |  |  |
| GGAUUACAUGAGGAUCACCCAUGUGAGGAUAUCGAUGUCCUGUGUGGAGUGCGGGACUCGAGAAGGCACUUGGA | 43.8 nM | 219 nM |  |  |
| GGCAAGUGAGGAUAUCACCACGGCGUGGGCACCACGGCCAGUGAGAAGGCACAUGAGGAUCACCCAUGUGAUCA | 88 nM | 541 nM |  |  |
| GGCAGCUCAGGAUAUAGUUAAAACGACAUGAGGAUCACCCAUGUGACUGAUAUGCGGCGCCUAGAAGGGAGGUGCC | 18.9 nM | 18.2 nM |  |  |
| GGCCCGGGAGGAUAUACAUGAGGAUCACCCAUGUGCUUGAGCUUGAUCGAGUUCGAGUGUAGAAGGCCCGGGCC | 14 nM | 21.8 nM |  |  |

| Sequence | apparent Kd [1] | apparent Kd [2] | apparent Kd [3] | apparent Kd [4] |
| --- | --- | --- | --- | --- |
| GGCGACCUAGGAUAUACAUGAGGAUCACCCAUGUUUAUCUAUUAGAUGAAGACGGGUUGUAGAAGGAGGAUAUU | 15.5 nM | 18.2 nM |  |  |
| GGCGGAGACGUUAACAUGAGGAUCACCCAUGUCGAAGGAGAUGAGGAUAUCGCACACGAUGUGUGUGAGAAGGCAUGGUCUGCC |  |  | 67.4 nM | 15.4 nM |
| GGCUAGUCAGGAUAUACGAACAUGUCAAAAGACGUGAAGGGACAUGAGGAUCACCCAUGUAGAAGGGACUAGCU | 24.8 nM | 165 nM |  |  |
| GGCUGGUGACAGCAUCCAUCAAAACAUGAGGAUCACCCAUGUAGAAGGCUGUACGGUUACCGUACAGAGGAUAUACAAUGAUGG | 6.96 nM | 9.46 nM |  |  |
| GGCUGGUGAGCAGGAUAUGGUCGUGCCUUUGUUCGUGGUCCCACAUGAGGAUCACCCAUGUUCGACCAGAAGGGCUGACUUGAG | 31 nM | 18.9 nM |  |  |
| GGGAGACAUGAGGAUCACCCAUGUGAAAACGUGCGAGGAUAUCAAUGGAAACCAUACUGUUGAGAAGGCGUUUGUC |  |  | 100 nM | 55 nM |
| GGGAUAAGGCAGAAGGACAUGAGGAUCACCCAUGUAGGAUAUGCCUACAUCCGCAUCUUAGGUCUCGCUCUGUCGCGACCCUCU |  |  | 8.99 nM | 5.29 nM |
| GGGCCACAUGAGGAUCACCCAUGUAAACCCGUGCUCAGGGCACAGGAUAUGGGCCUGGAUUAGGCCCAGAAGGGUGGUCUGGCC |  |  | 29.4 nM | 10.6 nM |
| GGGCCCGGAGGAUAUACAUGAGGAUCACCCAUGUACUCGGGCUCUAUUGGGCUCGGGUGUAGAAGGCCGGGCCC | 13.7 nM | 14.1 nM |  |  |
| GGGCGACAUGAGGAUCACCCAUGUAACCUAAACGAAGGAUAUGGGCCUGAACGUCCAGGACCAGAAGGUCGGAAAU |  |  | 23.6 nM | 17.9 nM |
| GGGCGCCACGUAGGAUAUCUUCCGUAUGGGUCCCAUCAUAGCACAUGAGGAUCACCCAUGUGGGUAGAGAAGGACGGUUUGCCG | 221 nM | 59.5 nM |  |  |
| GGGCUCGGAGGAUAUACAAUGGGCUCGGGAAAUCGGGUCUUACAUGAGGAUCACCCAUGUAGAAGGUCGGGUCU | 22.2 nM | 47.1 nM |  |  |
| GGGCUGUCAGGAUAUAGUUCGAGUUCGGAAAUGAGCUUGAGCUAGAAGGGACAUGAGGAUCACCCAUGUGGCCC | 31.1 nM | 34.2 nM |  |  |
| GGGCUGUCAGGAUAUGGGCUCGGGCUCGAAAGGGCUCGGGCUCAGAAGGGACAUGAGGAUCACCCAUGUGGCUC | 43.8 nM | 58 nM |  |  |
| GGGCUGUCAGGAUAUGGGUUUGGGCCCGAAAGGGCCCGGGCCCAGAAGGGACAUGAGGAUCACCCAUGUGGCCC | 32.1 nM | 33.8 nM |  |  |
| GGGUAACAUGAGGAUCACCCAUGUGAGGAUAUCCUAGGGAUGGAAGCCCGGCCAACCAGGAGAAGGUACUAAAG | 83.2 nM | 89.7 nM |  |  |
| GGGUACAUCGGAGGAUAUCAUGCAAAUACAUGAGGAUCACCCAUGUCGAUGGAGACAUCGGAGAUUGAGAAGGCCGAUGUACCG |  |  | 21.9 nM | 5.5 nM |
| GGGUACAUCGGAGGAUAUCAUGUAAAUACAUGAGGAUCACCCAUGUCGAUGAAGACAUCGGAGAUUGAGAAGGCCGAUGUACCG |  |  | 1070 nM | 76.3 nM |
| GGGUACAUCGGAGGAUAUCAUGUAAAUACAUGAGGAUCACCCAUGUCGAUGGACACAUCGGAGAUUGAGAAGGCCGAUGUACCG |  |  | 14.5 nM | 5.27 nM |
| GGGUACAUCGGAGGAUAUCAUGUAAAUACAUGAGGAUCACCCAUGUCGAUGGCGACAUCGGAGAUUGAGAAGGCCGAUGUACCG |  |  | 448 nM | 12.3 nM |
| GGGUGACUAGGAUAUACAUGAGGAUCACCCAUGUGUACUGGACCUGGGUAGUCUUGGAGUAGAAGGAGUAGCUG | 85.3 nM | 127 nM |  |  |
